Test results published in ChEMBL document CHEMBL5370658, “Development of First-in-Class Dual Sirt2/HDAC6 Inhibitors as Molecular Tools for Dual Inhibition of Tubulin Deacetylation” (J Med Chem, 2023).
Calls of active or inactive are those of the source.

Legend:
[1] = biological target: Histone deacetylase 1/2/3 (Homo sapiens) (UniProt Q13547+O15379+Q92769); experiment: Inhibition of HDAC1/2/3 in human MCF7 cells assessed as increase in histone H3 acetylation at 10 to 20 uM incubated for 24 hrs by Western blot analysis; type: cell-based; conditions: dose 10-20 µM
[2] = biological target: NAD-dependent protein deacylase sirtuin-5, mitochondrial (Homo sapiens) (UniProt Q9NXA8); experiment: Inhibition of Sirt5 (unknown origin) using Bz-GVLK(Succ)EYGV-NH2 as substrate at 20 to 500 uM preincubated for 5 mins followed by enzyme addition and measured after 5 mins by RP-HPLC analysis; conditions: dose 20-500 µM, time 10.0 min
Chain of NAD-dependent protein deacylase sirtuin-5, mitochondrial (Homo sapiens) (Q9NXA8 37-310 limits assumed): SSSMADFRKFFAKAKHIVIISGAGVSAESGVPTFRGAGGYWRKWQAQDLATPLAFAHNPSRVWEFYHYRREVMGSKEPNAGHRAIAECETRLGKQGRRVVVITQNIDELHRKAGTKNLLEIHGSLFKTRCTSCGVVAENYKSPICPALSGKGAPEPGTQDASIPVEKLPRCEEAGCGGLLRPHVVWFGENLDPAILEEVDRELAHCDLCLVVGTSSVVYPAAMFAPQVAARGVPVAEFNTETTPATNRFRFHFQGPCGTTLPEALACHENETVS
How it was run: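 Discontinuous HPLC assay, 120 µL in 20 mM Tris pH 7.8, 150 mM NaCl, 5 mM MgCl2, 0.2 mg/mL BSA, 5% DMSO. Inhibitor preincubated at 37 °C with NAD+ (1 mM) and substrate (Sirt5 5 µM; Sirt6 20 µM). Started with enzyme (Sirt5 100 nM; Sirt6 500 nM). Quenched with TFA/ACN. Sirt5 read by A220, Sirt6 by A360 (nitrotyrosine). Performed once in duplicates; IC50 by nonlinear regression.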

[3] = biological target: T1, Histone deacetylase 7 (Homo sapiens) (UniProt Q8WUI4); experiment: Inhibition of HDAC7 (unknown origin) using Abz-SRGGK(STFA)FRR-NH2 as substrate at 6 to 20000 nM preincubated for 5 mins followed by substrate addition and measured every 30 secs for 30 mins by continuous fluorescence based assay; conditions: dose 6-20000 nM, time 35.0 min
T1 sequence (whole entry): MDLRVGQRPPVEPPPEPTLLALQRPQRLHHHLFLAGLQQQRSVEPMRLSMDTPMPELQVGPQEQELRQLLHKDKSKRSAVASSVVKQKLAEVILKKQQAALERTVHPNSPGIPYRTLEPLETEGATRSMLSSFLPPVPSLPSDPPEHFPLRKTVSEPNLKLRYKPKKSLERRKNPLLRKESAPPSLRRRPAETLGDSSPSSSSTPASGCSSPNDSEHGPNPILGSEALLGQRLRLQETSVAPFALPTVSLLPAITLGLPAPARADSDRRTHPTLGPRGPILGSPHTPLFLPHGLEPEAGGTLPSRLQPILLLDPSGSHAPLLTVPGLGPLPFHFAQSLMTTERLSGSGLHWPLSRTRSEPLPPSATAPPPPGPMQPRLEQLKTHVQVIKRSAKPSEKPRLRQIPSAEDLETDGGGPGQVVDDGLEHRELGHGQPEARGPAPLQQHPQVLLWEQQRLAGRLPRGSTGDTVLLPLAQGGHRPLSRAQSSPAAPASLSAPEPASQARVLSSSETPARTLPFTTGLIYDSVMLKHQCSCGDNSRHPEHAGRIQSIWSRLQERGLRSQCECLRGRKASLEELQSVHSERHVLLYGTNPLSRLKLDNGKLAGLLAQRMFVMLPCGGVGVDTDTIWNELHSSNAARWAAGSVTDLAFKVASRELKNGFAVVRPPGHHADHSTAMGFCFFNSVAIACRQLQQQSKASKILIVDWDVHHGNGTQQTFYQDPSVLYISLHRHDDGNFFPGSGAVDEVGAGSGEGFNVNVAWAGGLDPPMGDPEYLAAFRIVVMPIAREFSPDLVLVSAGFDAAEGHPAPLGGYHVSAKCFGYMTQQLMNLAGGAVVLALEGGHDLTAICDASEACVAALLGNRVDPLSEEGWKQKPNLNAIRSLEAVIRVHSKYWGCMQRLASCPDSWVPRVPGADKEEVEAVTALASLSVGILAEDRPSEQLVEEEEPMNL
How it was run: (§1)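 Continuous fluorescence assay in 20 mM HEPES pH 7.4, 140 mM NaCl, 10 mM KCl, 1 mM TCEP, 0.2 mg/mL BSA, 3% DMSO final. Enzyme (HDAC4 5 nM, HDAC5 10 nM, HDAC7 5 nM, HDAC9 20 nM) preincubated with inhibitor at room temperature. HDAC10 (5 nM) instead in 20 mM HEPES pH 7.4, 0.5 mg/mL BSA. Initial slope used as activity.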

[4] = biological target: Histone deacetylase 9 (Homo sapiens) (UniProt Q9UKV0); experiment: Inhibition of HDAC9 (unknown origin) using Abz-SRGGK(STFA)FRR-NH2 as substrate at 6 to 20000 nM preincubated for 5 mins followed by substrate addition and measured every 30 secs for 30 mins by continuous fluorescence based assay; conditions: dose 6-20000 nM, time 35.0 min; how it was run: as §1
Chain of Histone deacetylase 9 (Homo sapiens) (Q9UKV0 whole entry): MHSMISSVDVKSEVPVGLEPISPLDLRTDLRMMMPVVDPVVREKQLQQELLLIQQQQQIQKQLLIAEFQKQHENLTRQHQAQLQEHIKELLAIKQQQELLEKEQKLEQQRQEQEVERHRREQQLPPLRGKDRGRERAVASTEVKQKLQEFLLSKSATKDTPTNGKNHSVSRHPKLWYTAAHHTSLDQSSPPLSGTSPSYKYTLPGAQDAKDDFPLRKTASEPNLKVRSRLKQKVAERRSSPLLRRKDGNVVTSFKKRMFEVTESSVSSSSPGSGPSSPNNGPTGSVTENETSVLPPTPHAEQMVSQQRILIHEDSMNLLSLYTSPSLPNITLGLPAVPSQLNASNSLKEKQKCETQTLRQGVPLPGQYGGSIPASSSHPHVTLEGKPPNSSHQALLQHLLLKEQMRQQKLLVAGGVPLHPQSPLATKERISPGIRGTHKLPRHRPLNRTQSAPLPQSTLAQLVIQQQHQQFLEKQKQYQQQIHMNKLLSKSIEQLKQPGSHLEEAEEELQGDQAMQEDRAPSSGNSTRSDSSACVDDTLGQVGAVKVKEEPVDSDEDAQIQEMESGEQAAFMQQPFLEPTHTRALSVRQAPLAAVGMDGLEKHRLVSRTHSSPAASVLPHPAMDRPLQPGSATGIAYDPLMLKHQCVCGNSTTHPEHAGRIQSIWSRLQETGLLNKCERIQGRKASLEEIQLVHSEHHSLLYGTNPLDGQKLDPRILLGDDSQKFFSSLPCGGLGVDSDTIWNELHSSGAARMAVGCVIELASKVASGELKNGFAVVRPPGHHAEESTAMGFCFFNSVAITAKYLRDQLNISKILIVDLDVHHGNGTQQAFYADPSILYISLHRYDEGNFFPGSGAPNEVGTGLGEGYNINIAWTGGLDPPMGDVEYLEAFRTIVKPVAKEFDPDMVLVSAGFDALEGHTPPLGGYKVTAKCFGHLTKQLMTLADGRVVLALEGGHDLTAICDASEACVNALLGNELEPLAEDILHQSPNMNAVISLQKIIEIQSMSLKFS

[5] = biological target: Histone deacetylase 5 (Homo sapiens) (UniProt Q9UQL6); experiment: Inhibition of HDAC5 (unknown origin) using Abz-SRGGK(STFA)FRR-NH2 as substrate at 6 to 20000 nM preincubated for 5 mins followed by substrate addition and measured every 30 secs for 30 mins by continuous fluorescence based assay; conditions: dose 6-20000 nM, time 35.0 min; how it was run: as §1
Chain of Histone deacetylase 5 (Homo sapiens) (Q9UQL6 whole entry): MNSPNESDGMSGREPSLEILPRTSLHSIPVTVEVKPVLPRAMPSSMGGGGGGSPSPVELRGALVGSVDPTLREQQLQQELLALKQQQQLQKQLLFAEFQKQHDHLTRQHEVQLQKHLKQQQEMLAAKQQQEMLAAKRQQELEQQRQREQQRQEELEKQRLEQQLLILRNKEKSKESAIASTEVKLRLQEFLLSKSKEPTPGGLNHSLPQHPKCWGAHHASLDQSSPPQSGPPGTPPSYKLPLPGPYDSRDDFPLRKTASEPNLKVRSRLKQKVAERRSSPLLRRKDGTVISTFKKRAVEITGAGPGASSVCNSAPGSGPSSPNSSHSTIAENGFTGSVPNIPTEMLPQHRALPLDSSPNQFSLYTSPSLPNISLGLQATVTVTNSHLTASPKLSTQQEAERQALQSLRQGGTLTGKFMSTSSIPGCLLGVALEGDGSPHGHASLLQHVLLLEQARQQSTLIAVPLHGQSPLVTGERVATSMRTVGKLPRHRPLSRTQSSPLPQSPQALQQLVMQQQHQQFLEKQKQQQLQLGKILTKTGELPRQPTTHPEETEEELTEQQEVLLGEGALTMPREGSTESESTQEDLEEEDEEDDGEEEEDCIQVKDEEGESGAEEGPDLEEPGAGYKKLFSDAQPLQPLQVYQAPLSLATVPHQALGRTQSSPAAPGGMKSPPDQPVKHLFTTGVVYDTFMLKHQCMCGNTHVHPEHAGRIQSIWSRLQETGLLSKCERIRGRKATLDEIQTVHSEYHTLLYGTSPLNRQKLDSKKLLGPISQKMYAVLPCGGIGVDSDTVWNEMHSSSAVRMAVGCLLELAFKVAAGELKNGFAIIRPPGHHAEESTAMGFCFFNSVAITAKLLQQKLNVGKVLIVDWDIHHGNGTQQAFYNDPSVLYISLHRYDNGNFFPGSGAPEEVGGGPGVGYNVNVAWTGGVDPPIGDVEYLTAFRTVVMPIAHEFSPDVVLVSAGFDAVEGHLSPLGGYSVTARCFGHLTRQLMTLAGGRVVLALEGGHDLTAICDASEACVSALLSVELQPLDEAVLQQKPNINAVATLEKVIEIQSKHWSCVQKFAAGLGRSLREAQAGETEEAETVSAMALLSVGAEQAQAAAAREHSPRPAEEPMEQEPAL

Measured: inhibition

CCCCN(Cc1ccc(C(=O)NO)cc1)C(=O)CCCCn1cc(COc2cccc(Cc3cnc(NC(=O)CSc4nc(C)cc(C)n4)s3)c2)nn1
inactive: all assays above
